Test results from BindingDB's records for doi:10.1021/np900192r (Cnrs, 2009).

Molecular target: Bcl-2-like protein 1 (Homo sapiens, UniProt Q07817)
Assay: Binding affinity to Bcl-xL by fluorescein-labeled Bak-BH3 peptide competition binding assay
Summary of the method: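 Fluorescence polarization competition on Bcl-xL against a fluorescein-tagged Bak BH3-domain peptide as the reference ligand. Ki is the dissociation constant at equilibrium with the reference ligand. Unlabeled Bak(BH3) peptide and a substituted terphenyl derivative served as positive controls. Bcl-xL values are from duplicate runs.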

Sequence of Bcl-2-like protein 1 (Q07817 whole entry): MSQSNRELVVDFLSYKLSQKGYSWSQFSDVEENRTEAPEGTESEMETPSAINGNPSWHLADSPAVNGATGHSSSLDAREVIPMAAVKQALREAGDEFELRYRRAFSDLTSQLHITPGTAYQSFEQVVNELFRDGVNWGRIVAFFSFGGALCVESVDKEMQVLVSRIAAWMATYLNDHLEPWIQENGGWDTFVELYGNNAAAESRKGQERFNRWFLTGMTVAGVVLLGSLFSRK

Row | Ki | SMILES
1 | > 100 µM | CC(=O)O[C@@H]1[C@@H](OC(C)=O)[C@@H](O)[C@H](OC[C@]2(C)[C@@H](OC(C)=O)C[C@H](O)[C@]3(C)[C@H]4CC=C5[C@H]6C[C@](C)(C(=O)O)CC[C@]6(C)CC[C@@]5(C)[C@]4(C)CC[C@@H]23)O[C@H]1C [23-O-[alpha-L-(3',4'-Diacetylrhamnopyranosyl]-3beta-acetylimberbic acid]
2 | > 100 µM | COC(=O)[C@]1(C)CC[C@]2(C)CC[C@]3(C)C(=CC[C@@H]4[C@@]5(C)[C@@H](O)C[C@H](OC(C)=O)[C@@](C)(CO[C@@H]6O[C@@H](C)[C@H](OC(C)=O)[C@@H](O)[C@H]6O)[C@@H]5CC[C@]43C)[C@H]2C1 [23-O-[alpha-L-(4'-Acetylrhamnopyranosyl]-3beta-acetylimberbic acid 29-methyl ester]
3 | > 100 µM | CC(=O)O[C@@H]1[C@@H](O)[C@@H](O)[C@H](OC[C@]2(C)[C@@H](OC(C)=O)C[C@H](O)[C@]3(C)[C@H]4CC=C5[C@H]6C[C@](C)(C(=O)O)CC[C@]6(C)CC[C@@]5(C)[C@]4(C)CC[C@@H]23)O[C@H]1C [23-O-[alpha-L-(4'-Acetylrhamnopyranosyl]-3beta-acetylimberbic acid]
